From ChEMBL document CHEMBL1275462 (Antimicrob Agents Chemother, 2008) come the findings set out here.

In brackets after ≈: the same amount, converted by molar mass. Activity calls are given as the source filed them. The calls are words filed in the database; no cut-off is given here.

The term MIC denotes the lowest concentration that inhibits growth of the organism. The low end stands for greater potency, the high end for weaker potency. What is called inhibition is how much of the control response was suppressed. Low readings indicate little suppression, high ones strong suppression. A word on the IC50: it is the concentration that inhibits the measured activity by half. Read a high IC50 as weaker potency.

Assay [1] has as its system Staphylococcus aureus. Put plainly: Antimicrobial activity against methicillin-resistant Staphylococcus aureus HAR24 assessed as concentration required for minimum inhibition of oxacillin-resistant subpopulation growth by Etest. The format is functional. Put shortly:
(§1)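 Etest (manufacturer's method) and population analysis: overnight cultures serially diluted and plated on TSA with increasing oxacillin or BPR, CFU counted after 48 h at 37°C. Colonies from subpopulations growing at high oxacillin or BPR were picked, restreaked on antibiotic-free TSA for three passages, then retested by population analysis.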

Assay [2] deals with Staphylococcus aureus. Put plainly: Antimicrobial activity against vancomycin-intermediate Staphylococcus aureus JH9 obtained from bacteremic patient by Etest. The format is functional. The method, boiled down:
(§2)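 Etest and population analysis: overnight cultures plated on TSA with increasing vancomycin, oxacillin or BPR, CFU counted after 48 h at 37°C. For VRSA strains, vancomycin plates also run with constant 1 µg/ml BPR. Vancomycin Etest read after overnight 37°C incubation on TSA with or without 1 µg/ml BPR.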

For assay [3], the system named is Staphylococcus aureus. Put plainly: Antimicrobial activity against methicillin-resistant Staphylococcus aureus HAR22 assessed as concentration required for bacterial subpopulation growth. The format is functional. The method, boiled down:
as §1

In assay [4] the test system is Staphylococcus aureus. Put plainly: Antimicrobial activity against vancomycin-resistant Staphylococcus aureus VRS1 by Etest. The format is functional. Put shortly: as §2
The test system of assay [5] is Staphylococcus aureus. Put plainly: Antimicrobial activity against methicillin-resistant Staphylococcus aureus USA300 assessed as concentration required for bacterial subpopulation growth. It counts as functional. The method, boiled down: as §1
Assay [6] relates to Staphylococcus aureus. Nature of the assay: Antimicrobial activity against methicillin-resistant Staphylococcus aureus BK2464 assessed as concentration required for minimum inhibition of oxacillin-resistant subpopulation growth by Etest. The format is functional. The method, boiled down: as §1
In assay [7] the test system is Staphylococcus aureus. Nature of the assay: Antimicrobial activity against methicillin-resistant Staphylococcus aureus HPV107 by Etest. The format is functional. Put shortly:
as §1

In assay [8] the test system is Staphylococcus aureus. Put plainly: Antimicrobial activity against methicillin-resistant Staphylococcus aureus HAR24 assessed as concentration required for bacterial subpopulation growth. The format is functional. The method, boiled down: as §1
In assay [9] the target is T1, MecA (Staphylococcus aureus) (UniProt Q7DHH4).
T1 sequence (whole entry): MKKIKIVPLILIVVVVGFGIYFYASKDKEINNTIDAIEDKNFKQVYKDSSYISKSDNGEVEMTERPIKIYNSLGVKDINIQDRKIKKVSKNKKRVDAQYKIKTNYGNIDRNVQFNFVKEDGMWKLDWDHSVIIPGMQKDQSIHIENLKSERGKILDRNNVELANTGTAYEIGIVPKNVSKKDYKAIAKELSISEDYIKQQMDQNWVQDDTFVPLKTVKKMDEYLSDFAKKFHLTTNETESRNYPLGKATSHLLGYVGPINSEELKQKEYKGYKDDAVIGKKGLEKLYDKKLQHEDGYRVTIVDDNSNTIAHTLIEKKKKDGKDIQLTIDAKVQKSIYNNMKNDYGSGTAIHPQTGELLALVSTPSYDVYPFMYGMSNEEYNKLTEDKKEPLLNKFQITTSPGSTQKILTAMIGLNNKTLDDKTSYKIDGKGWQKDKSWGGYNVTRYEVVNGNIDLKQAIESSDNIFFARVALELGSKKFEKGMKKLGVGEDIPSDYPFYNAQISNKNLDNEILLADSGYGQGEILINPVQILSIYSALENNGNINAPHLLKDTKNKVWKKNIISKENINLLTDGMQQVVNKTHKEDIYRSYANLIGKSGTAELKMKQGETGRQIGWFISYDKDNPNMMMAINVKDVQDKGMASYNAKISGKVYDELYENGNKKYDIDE
Nature of the assay: Displacement of benzyl-[14C]penicillin from Staphylococcus aureus PBP2a RU130 mutant at 2500 ug/ml by in vitro competitive assay. The conditions noted are these: Staphylococcus aureus subsp. aureus COL. Put shortly: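 Membranes from PBP 2 insertional mutant RU130 (Tn551 in transpeptidase domain), late exponential phase, 150 µg protein, preincubated with increasing oxacillin or BPR 10 min at 30°C. Then labelled with 20 µg/ml benzyl[14C]penicillin 10 min at 37°C and stopped with excess unlabelled penicillin in SDS. SDS-PAGE with phosphor screen exposure for 2 weeks.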

Assay [10] concerns Staphylococcus aureus. Put plainly: Antimicrobial activity against methicillin-resistant Staphylococcus aureus HAR24 by Etest. The format is functional. The method, boiled down:
as §1

For assay [11], the system named is Staphylococcus aureus. Nature of the assay: Antimicrobial activity against methicillin-resistant Staphylococcus aureus HU25 by Etest. It counts as functional. The method, boiled down: as §1
The subject of assay [12] is Staphylococcus aureus. Nature of the assay: Antimicrobial activity against methicillin-resistant Staphylococcus aureus HDE288 by Etest. The format is functional. The method, boiled down: as §1
Assay [13] deals with Staphylococcus aureus. Put plainly: Antimicrobial activity against methicillin-resistant Staphylococcus aureus HAR22 by Etest. The format is functional. The method, boiled down: as §1
The test system of assay [14] is Staphylococcus aureus. Put plainly: Bactericidal activity against methicillin-resistant Staphylococcus aureus COL assessed as reduction in viable bacterial titer after 24 hrs at 10 times MIC. The format is functional, organism-based. Put shortly: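 Time-kill: exponentially growing COL cultures (OD620 0.2, about 10^8 CFU/ml at zero time) given 10× MIC of drug under aerobic conditions. Untreated control. Aliquots taken at intervals, serially diluted, plated on TSA, colonies counted after 48 h at 37°C.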

The test system of assay [15] is Staphylococcus aureus. Put plainly: Antimicrobial activity against methicillin-resistant Staphylococcus aureus HDE288 assessed as concentration required for minimum inhibition of oxacillin-resistant subpopulation growth by Etest. The format is functional. Put shortly:
as §1

Assay [16] deals with Staphylococcus aureus. Put plainly: Antimicrobial activity against methicillin-resistant Staphylococcus aureus HPV107 assessed as concentration required for bacterial subpopulation growth. The format is functional. The method, boiled down:
as §1

The subject of assay [17] is Staphylococcus aureus. Nature of the assay: Antimicrobial activity against methicillin-resistant Staphylococcus aureus HAR22 assessed as concentration required for minimum inhibition of oxacillin-resistant subpopulation growth by Etest. The format is functional. The method, boiled down:
as §1

The subject of assay [18] is Staphylococcus aureus. Put plainly: Antimicrobial activity against methicillin-resistant Staphylococcus aureus COL by Etest. The format is functional. The method, boiled down: as §1
The subject of assay [19] is Staphylococcus aureus. Put plainly: Antimicrobial activity against methicillin-resistant Staphylococcus aureus E2125 assessed as concentration required for bacterial subpopulation growth. The format is functional. The method, boiled down:
as §1

Assay [20] relates to Staphylococcus aureus. Put plainly: Antimicrobial activity against methicillin-resistant Staphylococcus aureus BK2464 by Etest. It counts as functional. The method, boiled down: as §1
For assay [21], the target named is T1, MecA (Staphylococcus aureus). Put plainly: Inhibition of methicillin-resistant Staphylococcus aureus 67-O PBP2a by competitive assay.
The subject of assay [22] is Staphylococcus aureus. Nature of the assay: Antimicrobial activity against methicillin-resistant Staphylococcus aureus BK2529 by Etest. It counts as functional. Put shortly:
as §1

For assay [23], the system named is Staphylococcus aureus. Nature of the assay: Antimicrobial activity against methicillin-resistant Staphylococcus aureus HU25 assessed as concentration required for bacterial subpopulation growth. The format is functional. The method, boiled down: as §1
In assay [24] the test system is Staphylococcus aureus. Put plainly: Antimicrobial activity against oxacillin-resistant Staphylococcus aureus COLVA harboring Tn1546 transposon by Etest. It counts as functional. The method, boiled down: as §2
Assay [25] relates to Staphylococcus aureus. Put plainly: Antimicrobial activity against methicillin-resistant Staphylococcus aureus BK2464 assessed as concentration required for bacterial subpopulation growth. It counts as functional. The method, boiled down: as §1
Assay [26] deals with Staphylococcus aureus. Nature of the assay: Antimicrobial activity against methicillin-resistant Staphylococcus aureus USA300 by Etest. The format is functional. The method, boiled down:
as §1

Assay [27] deals with T1, MecA (Staphylococcus aureus). Nature of the assay: Inhibition of methicillin-resistant Staphylococcus aureus COL PBP2a at 10 uM by competitive assay. The conditions noted are these: Staphylococcus aureus subsp. aureus COL. The method, boiled down:
(§3)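 Purified soluble PBP 2A (mecA expressed in E. coli, 97% pure) at 0.8 µM, preincubated with drug 30 min at 30°C. Then 20 µM Bocillin FL added for 10 min at 37°C, quenched with SDS-PAGE buffer and boiled. Drug range 0.5–20 µM; for IC50, BPR 0.5–200 µM or oxacillin 5–6,000 µM. Curve fitting.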

Assay [28] concerns Staphylococcus aureus. Nature of the assay: Antimicrobial activity against methicillin-resistant Staphylococcus aureus E2125 by Etest. It counts as functional. Put shortly:
as §1

The test system of assay [29] is Staphylococcus aureus. Put plainly: Antimicrobial activity against methicillin-resistant Staphylococcus aureus HPV107 assessed as concentration required for minimum inhibition of oxacillin-resistant subpopulation growth by Etest. It counts as functional. The method, boiled down:
as §1

The test system of assay [30] is Staphylococcus aureus. Nature of the assay: Antimicrobial activity against methicillin-resistant Staphylococcus aureus COL assessed as reduction in viable bacterial titer after 24 hrs in presence of 10 times compound MIC. It counts as functional.
Assay [31] has as its system Staphylococcus aureus. Nature of the assay: Antimicrobial activity against vancomycin-intermediate Staphylococcus aureus Mu50 by Etest. The format is functional. The method, boiled down:
as §2

Assay [32] has as its system Staphylococcus aureus. Put plainly: Antimicrobial activity against methicillin-resistant Staphylococcus aureus HDE288 assessed as concentration required for bacterial subpopulation growth. It counts as functional. The method, boiled down: as §1
Assay [33] has as its system Staphylococcus aureus. Nature of the assay: Antimicrobial activity against methicillin-resistant Staphylococcus aureus BK2529 assessed as concentration required for bacterial subpopulation growth. The format is functional. The method, boiled down:
as §1

In assay [34] the test system is Staphylococcus aureus. Put plainly: Antimicrobial activity against methicillin-resistant Staphylococcus aureus USA300 assessed as concentration required for minimum inhibition of oxacillin-resistant subpopulation growth by Etest. It counts as functional. The method, boiled down: as §1
Assay [35] has as its system Staphylococcus aureus. Put plainly: Antimicrobial activity against methicillin-resistant Staphylococcus aureus E2125 assessed as concentration required for minimum inhibition of oxacillin-resistant subpopulation growth by Etest. The format is functional. Put shortly:
as §1

In assay [36] the test system is Staphylococcus aureus. Put plainly: Antimicrobial activity against methicillin-resistant Staphylococcus aureus BK2529 assessed as concentration required for minimum inhibition of oxacillin-resistant subpopulation growth by Etest. The format is functional. Put shortly: as §1
Assay [37] has as its target T2, MecA (Staphylococcus aureus, UniProt Q7DHH4).
T2 sequence (Q7DHH4 whole entry): T1 sequence (whole entry)
Nature of the assay: Inhibition of methicillin-resistant Staphylococcus aureus COL PBP2a by competitive assay. More on the design: species or system Staphylococcus aureus subsp. aureus COL. The method, boiled down: as §3

On to `Cc1onc(-c2ccccc2)c1C(=O)N[C@@H]1C(=O)N2[C@@H]1SC(C)(C)[C@@H]2C(=O)O` [OXACILLIN], for which the Activity was 800 µg/mL in assay [1]; 400 µg/mL in [3]; 800 µg/mL in assay [5]; 200 µg/mL in assay [6]; 800 µg/mL in [8]; 200 µg/mL in assay [15]. The Activity in [16] is 400 µg/mL; in [17] it was 800 µg/mL; in assay [19], 400 µg/mL; in [21] it was 300 µg/mL; in assay [23] it was 800 µg/mL; in assay [25], 400 µg/mL. Also, the Activity was 100 µg/mL in assay [29]; 400 µg/mL in assay [32]; 400 µg/mL in [33]; 400 µg/mL in [34]; 400 µg/mL in [35]; 200 µg/mL in assay [36]. The MIC in assay [2] was 3 µg/mL (≈ 7.47 µM); in [4], > 800 µg/mL; in assay [7], 0.8 µg/mL (≈ 1.99 µM); in assay [10], 100 µg/mL (≈ 249 µM); in assay [11], 400 µg/mL (≈ 996 µM); in assay [12], 0.8 µg/mL (≈ 1.99 µM). Also, the minimal inhibitory concentration (MIC) in assay [13] is 100 µg/mL (≈ 249 µM); in [18], > 800 µg/mL; in assay [20], 12.5 µg/mL (≈ 31.1 µM); in assay [22], 1.5 µg/mL (≈ 3.74 µM); in assay [24], 800 µg/mL (≈ 1990 µM); in assay [26] it was 0.8 µg/mL (≈ 1.99 µM). In addition, the MIC in assay [28] is 6 µg/mL (≈ 14.9 µM); in assay [31], > 800 µg/mL. Also, the outcome in [9] was Active. In [14], the outcome was inactive. The same compound had an inhibition in assay [27] of 5%. Besides, the fold reduction in CFU in [30] came out at 1000 fold. In addition, the IC50 in [37] worked out at 710 µM.

For `CN[C@H](CC(C)C)C(=O)N[C@H]1C(=O)N[C@@H](CC(N)=O)C(=O)N[C@H]2C(=O)N[C@H]3C(=O)N[C@H](C(=O)N[C@H](C(=O)O)c4cc(O)cc(O)c4-c4cc3ccc4O)[C@H](O)c3ccc(c(Cl)c3)Oc3cc2cc(c3O[C@@H]2O[C@H](CO)[C@@H](O)[C@H](O)[C@H]2O[C@H]2C[C@](C)(N)[C@H](O)[C@H](C)O2)Oc2ccc(cc2Cl)[C@H]1O` [VANCOMYCIN], the MIC is 6 µg/mL (≈ 4.14 µM) in [2], > 800 µg/mL in [4], 800 µg/mL (≈ 552 µM) in assay [24] and 6 µg/mL (≈ 4.14 µM) in [31].
